Values after ≈ are worked out from the molar mass of the structure shown. Active and inactive are the calls of the source. The calls are words filed in the database; no cut-off is given here.
Assays:
Staphylococcus aureus [1] = experiment: Antibacterial activity against Staphylococcus aureus ATCC 29213 incubated for 24 hrs by Alamar blue staining based microdilution method; type: functional
Escherichia coli = experiment: Antibacterial activity against Escherichia coli ATCC 25922 incubated for 24 hrs by Alamar blue staining based microdilution method; type: functional
Staphylococcus aureus [2] = experiment: Antibacterial activity against methicillin-resistant Staphylococcus aureus ATCC 15187 incubated for 24 hrs by Alamar blue staining based microdilution method; type: functional
[3] = Cytotoxicity in human HepG2 cells incubated for 24 hrs by MTT assay; type: toxicity, cell-based
How it was run: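 HepG2 cells, 1 × 10^4 per well in DMEM/10% FBS, 24 h attachment; compounds 200 to 0.19 μg ml−1 for 24 h at 37 °C, 5% CO2; MTT 2.5 mg ml−1 for 3 h, formazan in DMSO, OD 570 nm; doxorubicin 10 μM control.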

Staphylococcus aureus [4] = experiment: Antibacterial activity against Staphylococcus aureus SA-K2191 overexpressing MsrA by Alamar blue staining based analysis; type: functional
Staphylococcus aureus [5] = experiment: Antibacterial activity against Ciprofloxacin-sensitive Staphylococcus aureus […] by Alamar blue staining based analysis; type: functional
Staphylococcus aureus [6] = experiment: Antibacterial activity against Staphylococcus aureus SA-1199B overexpressing NorA by Alamar blue staining based analysis; type: functional
Staphylococcus aureus [7] = experiment: Antibacterial activity against Staphylococcus aureus SA-K2192 overexpressing TetK by Alamar blue staining based analysis; type: functional
Staphylococcus aureus [8] = experiment: Induction of morphological disruption in methicillin-resistant Staphylococcus aureus ATCC 15187 at 1 to 2 times MIC incubated for 2 to 6 hrs by SEM analysis; type: functional, organism-based; conditions: time 2-6 hrs
How it was run: (§1)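 Bacteria incubated for 2 h and 6 h at 1×, 2× and 4× MIC, with vancomycin and daptomycin at 1× and 2× MIC and untreated cells; cell morphology imaged by scanning electron microscopy.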

Staphylococcus aureus [9] = experiment: Induction of morphological disruption in Staphylococcus aureus ATCC 29213 at 1 to 2 times MIC incubated for 2 to 6 hrs by SEM analysis; type: functional, organism-based; conditions: time 2-6 hrs; how it was run: as §1

Structure (SMILES) | MIC (Staphylococcus aureus [1]) [µg/mL] | MIC (Escherichia coli) | MIC (Staphylococcus aureus [2]) [µg/mL] | IC50 at 24 h [3] [µg/mL] | MIC (Staphylococcus aureus [4]) [µg/mL] | MIC (Staphylococcus aureus [5]) [µg/mL] | MIC (Staphylococcus aureus [6]) [µg/mL] | MIC (Staphylococcus aureus [7]) [µg/mL] | Activity (Staphylococcus aureus [8]) | Activity (Staphylococcus aureus [9])
CCCc1nn(C)c2c(N3CCN(c4ccncc4)CC3)nc(-c3ccc([N+](=O)[O-])o3)nc12 | 1 (≈ 2.23 µM) | inactive | 0.25 (≈ 0.557 µM) | > 50 |  |  |  |  |  | 
CCCc1nn(C)c2c(N3CCCCC3)nc(-c3ccc([N+](=O)[O-])o3)nc12 | > 32 | inactive | > 32 | > 50 |  |  |  |  |  | 
CCCc1nn(C)c2c(N3CCC(c4ccccc4)CC3)nc(-c3ccc([N+](=O)[O-])o3)nc12 | > 32 | inactive | > 32 | > 50 |  |  |  |  |  | 
CCCc1nn(C)c2c(N3CCC(CO)CC3)nc(-c3ccc([N+](=O)[O-])o3)nc12 | > 32 | inactive | > 32 | > 50 |  |  |  |  |  | 
CCCc1nn(C)c2c(NCc3cccnc3)nc(-c3ccc([N+](=O)[O-])o3)nc12 | 8 (≈ 20.3 µM) | inactive | 4 (≈ 10.2 µM) | > 50 |  |  |  |  |  | 
O=C(O)c1cn(C2CC2)c2cc(N3CCNCC3)c(F)cc2c1=O [CIPROFLOXACIN] | 0.25 (≈ 0.754 µM) |  |  |  | 4.14 (≈ 12.5 µM) | 0.25 (≈ 0.754 µM) | 4.14 (≈ 12.5 µM) | 0.25 (≈ 0.754 µM) |  | 
CCCc1nn(C)c2c(N3CCOCC3)nc(-c3ccc([N+](=O)[O-])o3)nc12 | > 32 | inactive | > 32 | > 50 |  |  |  |  |  | 
CCCc1nn(C)c2c(N3CCN(C)CC3)nc(-c3ccc([N+](=O)[O-])o3)nc12 | > 32 | inactive | > 32 | > 50 |  |  |  |  |  | 
CCCc1nn(C)c2c(Nc3ccccc3O)nc(-c3ccc([N+](=O)[O-])o3)nc12 | 0.5 (≈ 1.27 µM) | inactive | 1 (≈ 2.54 µM) | > 50 |  |  |  |  |  | 
CCCc1nn(C)c2c(Nc3cccc(O)c3)nc(-c3ccc([N+](=O)[O-])o3)nc12 | 4 (≈ 10.1 µM) | inactive | 1 (≈ 2.54 µM) | > 50 |  |  |  |  |  | 
CCCc1nn(C)c2c(=O)[nH]c(-c3ccc([N+](=O)[O-])o3)nc12 | 8 (≈ 26.4 µM) | inactive | 8 (≈ 26.4 µM) | > 50 |  |  |  |  |  | 
CCCc1nn(C)c2c(Nc3ccc(OC)cc3)nc(-c3ccc([N+](=O)[O-])o3)nc12 | > 32 | inactive | > 32 | > 50 |  |  |  |  |  | 
CCCc1nn(C)c2c(N3CCC(=O)CC3)nc(-c3ccc([N+](=O)[O-])o3)nc12 | > 32 | inactive | 16 (≈ 41.6 µM) | > 50 |  |  |  |  |  | 
CCCc1nn(C)c2c(NCCCCCO)nc(-c3ccc([N+](=O)[O-])o3)nc12 | 4 (≈ 10.3 µM) | inactive | 0.5 (≈ 1.29 µM) | 38.1 (≈ 98.1 µM) |  |  |  |  |  | 
CCCc1nn(C)c2c(NCCCCCCO)nc(-c3ccc([N+](=O)[O-])o3)nc12 | 32 (≈ 79.5 µM) | inactive | 2 (≈ 4.97 µM) | > 50 |  |  |  |  |  | 
CCCc1nn(C)c2c(NCCN3CCOCC3)nc(-c3ccc([N+](=O)[O-])o3)nc12 | > 32 | inactive | > 32 | > 50 |  |  |  |  |  | 
CCCc1nn(C)c2c(NCCO)nc(-c3ccc([N+](=O)[O-])o3)nc12 | > 32 | inactive | 8 (≈ 23.1 µM) | > 50 |  |  |  |  |  | 
CCCc1nn(C)c2c(N3CCC(O)CC3)nc(-c3ccc([N+](=O)[O-])o3)nc12 | 16 (≈ 41.4 µM) | inactive | 0.5 (≈ 1.29 µM) | > 50 |  |  |  |  |  | 
CCCc1nn(C)c2c(NCCCCO)nc(-c3ccc([N+](=O)[O-])o3)nc12 | 4 (≈ 10.7 µM) | inactive | 0.25 (≈ 0.668 µM) | > 50 |  |  |  |  |  | 
CCCc1nn(C)c2c(Nc3ccc(C(F)(F)F)cc3)nc(-c3ccc([N+](=O)[O-])o3)nc12 | > 32 | inactive | > 32 | > 50 |  |  |  |  |  | 

Structure (SMILES) | MIC (Staphylococcus aureus [1]) [µg/mL] | MIC (Escherichia coli) | MIC (Staphylococcus aureus [2]) [µg/mL] | IC50 at 24 h [3] [µg/mL] | MIC (Staphylococcus aureus [4]) [µg/mL] | MIC (Staphylococcus aureus [5]) [µg/mL] | MIC (Staphylococcus aureus [6]) [µg/mL] | MIC (Staphylococcus aureus [7]) [µg/mL] | Activity (Staphylococcus aureus [8]) | Activity (Staphylococcus aureus [9])
CCCc1nn(C)c2c(N3CCC(CCO)CC3)nc(-c3ccc([N+](=O)[O-])o3)nc12 | > 32 | inactive | > 32 | > 50 |  |  |  |  |  | 
CCCc1nn(C)c2c(NCc3ccc(OC)c(F)c3)nc(-c3ccc([N+](=O)[O-])o3)nc12 | > 32 | inactive | > 32 | > 50 |  |  |  |  |  | 
CCCc1nn(C)c2c(NCc3ccc(OC)cc3)nc(-c3ccc([N+](=O)[O-])o3)nc12 | > 32 | inactive | > 32 | > 50 |  |  |  |  |  | 
CCCc1nn(C)c2c(Nc3ccc(F)cc3)nc(-c3ccc([N+](=O)[O-])o3)nc12 | 8 (≈ 20.2 µM) | inactive | 0.25 (≈ 0.631 µM) | > 50 |  |  |  |  |  | 
CCCc1nn(C)c2c(Nc3ccncc3)nc(-c3ccc([N+](=O)[O-])o3)nc12 | 0.5 (≈ 1.32 µM) | 4 µg/mL (≈ 10.5 µM) | 4 (≈ 10.5 µM) | > 50 |  |  |  |  |  | 
CCCc1nn(C)c2c(NCCN3CCCCC3)nc(-c3ccc([N+](=O)[O-])o3)nc12 | > 32 | inactive | > 32 | > 50 |  |  |  |  |  | 
CCCc1nn(C)c2c(Nc3ccc(Br)cc3)nc(-c3ccc([N+](=O)[O-])o3)nc12 | > 32 | inactive | > 32 | > 50 |  |  |  |  |  | 
CCCc1nn(C)c2c(NCCCO)nc(-c3ccc([N+](=O)[O-])o3)nc12 | 4 (≈ 11.1 µM) | inactive | 2 (≈ 5.55 µM) | > 50 |  |  |  |  |  | 
CCCc1nn(C)c2c(NCc3ccncc3)nc(-c3ccc([N+](=O)[O-])o3)nc12 | 1 (≈ 2.54 µM) | inactive | 1 (≈ 2.54 µM) | > 50 |  |  |  |  |  | 
CCCc1nn(C)c2c(NCc3ccccc3)nc(-c3ccc([N+](=O)[O-])o3)nc12 | > 32 | inactive | > 32 | > 50 |  |  |  |  |  | 
CCCc1nn(C)c2c(Nc3ccc(OC(F)(F)F)cc3)nc(-c3ccc([N+](=O)[O-])o3)nc12 | > 32 | inactive | > 32 | > 50 |  |  |  |  |  | 
CCCc1nn(C)c2c(NCCCN3CCOCC3)nc(-c3ccc([N+](=O)[O-])o3)nc12 | > 32 | inactive | > 32 | > 50 |  |  |  |  |  | 
CCCc1nn(C)c2c(Nc3ccc(Cl)cc3)nc(-c3ccc([N+](=O)[O-])o3)nc12 | > 32 | inactive | > 32 | > 50 |  |  |  |  |  | 
CCCc1nn(C)c2c(N3CCCC3)nc(-c3ccc([N+](=O)[O-])o3)nc12 | > 32 | inactive | > 32 | > 50 |  |  |  |  |  | 
CCCc1nn(C)c2c(Nc3cccc(F)c3)nc(-c3ccc([N+](=O)[O-])o3)nc12 | > 32 | inactive | 4 (≈ 10.1 µM) | 38.9 (≈ 98 µM) |  |  |  |  |  | 
CCCc1nn(C)c2c(N3CCN(c4ccccc4O)CC3)nc(-c3ccc([N+](=O)[O-])o3)nc12 | > 32 | inactive | > 32 | > 50 |  |  |  |  |  | 
CCCCCCCCCC(=O)N[C@@H](Cc1c[nH]c2ccccc12)C(=O)N[C@@H](CC(N)=O)C(=O)N[C@@H](CC(=O)O)C(=O)N[C@@H]1C(=O)NCC(=O)N[C@@H](CCCN)C(=O)N[C@@H](CC(=O)O)C(=O)N[C@H](C)C(=O)N[C@@H](CC(=O)O)C(=O)NCC(=O)N[C@H](CO)C(=O)N[C@@H]([C@@H](C)CC(=O)O)C(=O)N[C@@H](CC(=O)c2ccccc2N)C(=O)O[C@@H]1C |  |  |  |  |  |  |  |  | Active | Active
CCCc1nn(C)c2c(NC3CCOCC3)nc(-c3ccc([N+](=O)[O-])o3)nc12 | > 32 | inactive | > 32 | > 50 |  |  |  |  |  | 
CCCc1nn(C)c2c(N3CCN(c4cccc(O)c4)CC3)nc(-c3ccc([N+](=O)[O-])o3)nc12 | > 32 | inactive | > 32 | > 50 |  |  |  |  |  | 
